Source: PubChem BioAssay
Sampled rows, rich in hits. Any-hit rate of the full collection: about 4%.
FN deposit inh: fibronectin deposition inhibition; AH1F fibroblasts, Alexa488-fibronectin deposition fluorescence, overnight; inhibition, % at 12.6 µM; 350,000 compounds, 0.086% hits; AID 743247;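 active = mean inhibition across replicates of 30% or more, regardless of how many single replicates reach that level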;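 note: positive control wells lacked labelled fibronectin entirely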
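Schedule: 1 h cell adhesion before compound, then overnight fibronectin incubation; test system: AH1F fibroblast monolayer depositing Alexa488-labelled fibronectin into matrix; quantity: 10000 AH1F cells per well; probe or stimulus: fluorescent fibronectin at 24 nM final; signal: fluorescence, ex 485 nm, em 525 nm; evaluation: percent inhibition as loss of matrix-bound fibronectin fluorescence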
C2C12 statin: suppression of simvastatin myotoxicity; C2C12 myotubes + simvastatin, ATP luminescence, 48 h; scaled: DMSO 0, geranylgeraniol control 100; rescue of ATP level, % at 7.49 µM; 330,000 compounds, 0.78% hits; AID 602340;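 active = mean ATP rescue above about 67%, or every replicate alone reaching that limit, limit read from the data, passing the limit was not always enough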;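 note: myotubes were challenged with 10 µM simvastatin during compound exposure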
rRNA inh HTS: inhibitors of bacterial rRNA selective over humanized ribosomes; E. coli WT GFP vs humanized-ribosome RFP mutants, fluorescence, 24 h; stronger effect = lower value; DMSO median 0, no signal -100; GFP signal change (wild-type ribosome), % (test concentration not listed); 350,000 compounds, 1.6% hits; AID 720706;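 active = significant combined selectivity score with lowered wild-type GFP, culture density cut under 30%, mutant RFP and density less affected; inactive = any of these conditions unmet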
E-sel inducer: induces E-selectin expression in human endothelial cells; P16581; HUVEC E-selectin immunofluorescence imaging; normalized: neutral wells 0, TNF-alpha wells 100; activation, % at 7.58 µM; 260,000 compounds, 0.37% hits; AID 686992;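 active = mean E-selectin-positive cell signal at least 10% of the positive control, reached in at least 60% of replicates, without over 20% cell loss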
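material = human umbilical vein endothelial cells (HUVEC), E-selectin induction | quantity = 3,000 cells/well | medium = EGM-2 growth medium on 0.1% gelatin-coated wells | technique = immunofluorescence imaging | read-out basis = % PE-positive cells | control set = TNF-alpha positive control, DMSO neutral control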
SIRT5 block: blocks human SIRT5 desuccinylation of peptide. Q9NXA8. Purified SirT5, succinyl-peptide AMC, trypsin-coupled fluorescence. inhibition, % at 15 µM. 330,000 compounds, 1.1% hits. AID 652115; in the data active = inhibition above about 15%
Target sequence (Q9NXA8 whole entry, looked up): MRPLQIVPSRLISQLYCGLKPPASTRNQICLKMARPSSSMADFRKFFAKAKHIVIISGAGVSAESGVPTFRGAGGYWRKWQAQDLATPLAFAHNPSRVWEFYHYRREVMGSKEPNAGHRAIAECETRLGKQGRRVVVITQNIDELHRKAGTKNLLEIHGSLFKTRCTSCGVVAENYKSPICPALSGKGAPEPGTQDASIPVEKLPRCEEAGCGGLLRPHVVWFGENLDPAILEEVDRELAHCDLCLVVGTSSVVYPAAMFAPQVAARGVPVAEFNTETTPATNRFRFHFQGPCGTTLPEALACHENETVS
FGF22 binding: shifts melting point of recombinant human FGF22. Q9HCT0. 340,000 compounds, 1.5% hits. activity (Tm shift, normalised), % at 9.99 µM. recombinant FGF22 thermal shift, SYPRO orange fluorescence; percent of sucrose octasulfate shift, DMSO zero;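 active = mean Tm shift, scaled 0 neutral to 100 positive control, at about 1.3% or above, every replicate too, limit read from the data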
Target sequence (Q9HCT0 whole entry, looked up): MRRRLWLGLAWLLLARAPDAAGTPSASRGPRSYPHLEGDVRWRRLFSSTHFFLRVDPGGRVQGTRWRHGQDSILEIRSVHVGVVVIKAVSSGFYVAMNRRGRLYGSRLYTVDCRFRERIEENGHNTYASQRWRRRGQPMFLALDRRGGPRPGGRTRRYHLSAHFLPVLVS
* marks the source's active call; other numbers are inactive results; nt = not tested or not shown.

SMILES	FN deposit inh	C2C12 statin	rRNA inh HTS	E-sel inducer	SIRT5 block	FGF22 binding
CCC/C(O)=C1\C(=O)CCCC1=NCCc1c(C)[nH]c2ccc(OC)cc12	1.1	12.2	-16.9	nt	1.7	43.0*
O=C(Nc1ccc(S(=O)(=O)Nc2nccs2)cc1)c1cnc(Cl)c(Cl)c1	-4.8	nt	-29.3*	0.2	7.5	0.0
CC1(CC(=O)N/N=C/c2ccc(-c3ccc(C(=O)O)cc3)o2)OCCO1	nt	2.9	5.2	nt	7.5	nt
O=C(Nc1ccc(S(=O)(=O)Nc2nccs2)cc1)C1CC(=O)N(c2ccc(Cl)cc2)C1 (centres undefined)	-0.9	38.7	-0.3	0.4	9.2	-0.1
Cc1noc(C)c1S(=O)(=O)Nc1ccc2c(c1)C(=O)N([C@H](C)CO)C[C@H](C)[C@@H](CN(C)S(C)(=O)=O)OCCCC[C@H](C)O2	nt	nt	-0.2	0.2	0.2	0.2
C/C=C/c1ccc([C@H]2[C@@H](CO)N(C(=O)C3CCC3)[C@@H]2CNC(=O)CN(C)C)cc1	-4.0	nt	-0.1	-0.1	-2.1	nt
O=C(CSc1ccc2ccccc2c1)Nc1ccncc1	nt	-4.3	-50.2	nt	11.0	0.8
COc1ccccc1NC(=O)c1c(N=Cc2c(O)ccc3ccccc23)cnn1C	4.5	nt	13.6	nt	-0.3	0.2
COc1ccc(N2CC(NC(=O)N3CCc4ccccc43)CC2=O)cc1OC (centres undefined)	1.8	1.4	1.6	0.0	19.6*	0.1
CC(=O)Nc1ccc(S(=O)(=O)N2CCN(CC3CC4C=CC3C4)CC2)cc1 (centres undefined)	-9.7	nt	-22.4*	1.2	-2.0	-0.2
Cc1cc(NC(=O)CCC(=O)N(c2ccccc2)C(C(=O)NC2CCCC2)c2ccc(F)cc2)no1 (centres undefined)	0.0	0.7	8.3	36.3*	-9.0	0.0
O=C(O)C1C2CCC1C(O)C2 (centres undefined)	5.6	nt	9.1	0.1	nt	43.3*
CCCN(CCC)Cc1c(C(=O)N/N=C/C(C)=C\c2ccccc2)nnn1-c1nonc1N	-1.4	nt	8.0	0.5	16.4*	0.1
CSc1ccccc1NS(=O)(=O)c1ccc2c(c1)OCCO2	nt	91.5*	-24.9	nt	0.0	0.1
Cc1ccc(S(=O)(=O)N[C@H]2C=C[C@H](CC(=O)NC3CCCCC3)O[C@H]2CO)cc1	-0.4	-0.1	0.6	-0.2	2.4	-0.2
Cc1ccc2nc(C)cc(C(=O)OCC(=O)Nc3c(C)n(C)n(-c4ccccc4)c3=O)c2c1	nt	nt	0.3	nt	2.4	43.4*
COc1ccc(NC(=O)Nc2ccc3c(c2)C(=O)N([C@@H](C)CO)C[C@H](C)[C@H](CN(C)S(=O)(=O)c2ccc(Cl)cc2)OCCCC[C@@H](C)O3)cc1	6.6	nt	4.6	nt	-0.9	-0.1
COc1ccc(S(=O)(=O)Nc2ccc3c(c2)C(=O)N([C@@H](C)CO)C[C@H](C)[C@@H](CN(C)CC2CC2)OCCCC[C@H](C)O3)cc1	nt	1.5	-0.1	1.1	-4.2	0.8
O=C(O)CC1(CC(=O)Nc2ccc(F)c(Cl)c2)CCCCC1	-2.3	nt	-23.4*	8.0	-1.7	0.4
O=C(O)c1ccc(N/N=C/c2ccc(-c3ccccc3)cc2)cc1	-2.8	nt	-44.6	nt	0.5	42.6
O=C(Cc1c(F)cccc1Cl)NCc1cccnc1	7.4	-3.8	6.2	-0.1	-0.8	-0.3
O=C(C[C@H]1CC[C@H]2[C@@H](COC[C@@H](O)CN2S(=O)(=O)c2ccc(Oc3ccccc3)cc2)O1)NC1CCC1	4.9	6.0	0.7	0.1	4.7	-0.5
